Measurements published in ChEMBL document CHEMBL4433205, “Dual Pharmacophores Explored via Structure-Activity Relationship (SAR) Matrix: Insights into Potent, Bifunctional Opioid Ligand Design” (J Med Chem, 2019).
Active and inactive are the calls of the source.

Target: T1, Mu-type opioid receptor (Rattus norvegicus, UniProt P33535)
T1 sequence (P33535 whole entry): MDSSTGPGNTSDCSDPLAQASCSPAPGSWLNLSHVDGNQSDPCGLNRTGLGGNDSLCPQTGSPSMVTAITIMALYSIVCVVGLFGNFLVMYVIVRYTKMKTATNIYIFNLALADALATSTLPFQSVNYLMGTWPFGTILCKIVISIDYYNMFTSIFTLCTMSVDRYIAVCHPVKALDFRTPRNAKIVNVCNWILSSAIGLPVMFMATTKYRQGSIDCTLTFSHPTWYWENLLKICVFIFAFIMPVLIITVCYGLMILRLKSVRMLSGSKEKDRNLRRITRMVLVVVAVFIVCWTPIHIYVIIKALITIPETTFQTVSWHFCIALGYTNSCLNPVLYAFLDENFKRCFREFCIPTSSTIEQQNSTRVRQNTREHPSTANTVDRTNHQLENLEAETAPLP
Experiment: Displacement of [3H]diprenorphine from rat mu opioid receptor expressed in rat C6 cell membranes measured after 1 hr by liquid scintillation counting method
Conditions: not given
In short: (§1)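 Competition with 0.2 nM [3H]-diprenorphine on membranes (20 μg protein/tube) from stably transfected cells in 50 mM Tris-HCl pH 7.4, 1 h at room temperature with shaking; GF/C filtration, three washes, scintillation counting. Nonspecific binding defined with 10 μM naloxone.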
Cc1cc(O)cc(C)c1C[C@H](N)C(=O)N[C@@H]1CCN(S(C)(=O)=O)c2ccc(Cc3cnc4ccccc4c3)cc21.O=C(O)C(F)(F)F gave a Ki of 230 pM.
For Cc1cc(O)cc(C)c1C[C@H](N)C(=O)N[C@@H]1CCN(C(=O)C2CC2)c2ccc(Cc3cc4ccccc4o3)cc21.O=C(O)C(F)(F)F, the Ki was 50 pM.
With Cc1cc(O)cc(C)c1C[C@H](N)C(=O)N[C@@H]1CCN(C(=O)C2CC2)c2ccc(Cc3ccc4c(c3)OCCO4)cc21.O=C(O)C(F)(F)F the Ki was 280 pM.

Test system: Mus musculus
Experiment: Antinociceptive activity in C57BL/6 mouse assessed as increase in latency to tail withdrawal up to 10 mg/kg, ip administered at 30 mins interval measured during compound dosing by warm water tail withdrawal assay relative to control
Format: functional
Conditions: not given
In short: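 Male C57BL/6 mice, 20–30 g, 8–16 weeks. Saline ip, baseline latency 30 min later; then cumulative ip doses 1, 3.2, 10 mg/kg in 5% DMSO/saline at 30 min intervals, latency read 30 min after each. Tail tip (2–3 cm) in 50°C water, 20 s cutoff; expressed as % MPE (MPE = 20 s).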
With Cc1cc(O)cc(C)c1C[C@H](N)C(=O)N[C@@H]1CCN(S(C)(=O)=O)c2ccc(Cc3cnc4ccccc4c3)cc21.O=C(O)C(F)(F)F the MPE was 50%.
In the case of Cc1cc(O)cc(C)c1C[C@H](N)C(=O)N[C@@H]1CCN(C(=O)C2CC2)c2ccc(Cc3cc4ccccc4o3)cc21.O=C(O)C(F)(F)F, the MPE is reported as “inactive”.
In the case of Cc1cc(O)cc(C)c1C[C@H](N)C(=O)N[C@@H]1CCN(C(=O)C2CC2)c2ccc(Cc3ccc4c(c3)OCCO4)cc21.O=C(O)C(F)(F)F, the MPE is reported as “inactive”.

Target: T2, Delta-type opioid receptor (Rattus norvegicus, UniProt P33533)
T2 sequence (P33533 whole entry): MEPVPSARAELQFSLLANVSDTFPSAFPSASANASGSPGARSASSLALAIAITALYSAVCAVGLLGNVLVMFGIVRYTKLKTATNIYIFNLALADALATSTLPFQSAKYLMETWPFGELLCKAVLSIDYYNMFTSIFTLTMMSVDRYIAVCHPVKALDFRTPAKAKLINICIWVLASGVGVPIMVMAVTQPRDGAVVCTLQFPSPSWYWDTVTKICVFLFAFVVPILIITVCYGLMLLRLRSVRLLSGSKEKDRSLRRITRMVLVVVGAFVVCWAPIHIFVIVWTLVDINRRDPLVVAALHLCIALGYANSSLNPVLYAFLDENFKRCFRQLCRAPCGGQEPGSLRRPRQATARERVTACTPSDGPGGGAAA
Experiment: Displacement of [3H]diprenorphine from rat delta opioid receptor expressed in rat C6 cell membranes measured after 1 hr by liquid scintillation counting method
Conditions: not given
Work on Cc1cc(O)cc(C)c1C[C@H](N)C(=O)N[C@@H]1CCN(S(C)(=O)=O)c2ccc(Cc3cnc4ccccc4c3)cc21.O=C(O)C(F)(F)F yielded a Ki of 640 pM.
Compound Cc1cc(O)cc(C)c1C[C@H](N)C(=O)N[C@@H]1CCN(C(=O)C2CC2)c2ccc(Cc3cc4ccccc4o3)cc21.O=C(O)C(F)(F)F has a Ki of 260 pM.
With Cc1cc(O)cc(C)c1C[C@H](N)C(=O)N[C@@H]1CCN(C(=O)C2CC2)c2ccc(Cc3ccc4c(c3)OCCO4)cc21.O=C(O)C(F)(F)F the Ki was 190 pM.

Target: Mu-type opioid receptor (Rattus norvegicus) (UniProt P33535)
Sequence (P33535 whole entry): as the sequence (P33535 whole entry) above
Experiment: Agonist activity at rat mu opioid receptor expressed in rat C6 glioma cell membranes assessed as stimulation of [35S]GTPgammaS binding measured after 1 hr relative to DAMGO
Format: functional
Conditions: not given
Work on Cc1cc(O)cc(C)c1C[C@H](N)C(=O)N[C@@H]1CCN(S(C)(=O)=O)c2ccc(Cc3cnc4ccccc4c3)cc21.O=C(O)C(F)(F)F yielded an Efficacy of 96%.
For Cc1cc(O)cc(C)c1C[C@H](N)C(=O)N[C@@H]1CCN(C(=O)C2CC2)c2ccc(Cc3cc4ccccc4o3)cc21.O=C(O)C(F)(F)F, the Efficacy was 89%.
Compound Cc1cc(O)cc(C)c1C[C@H](N)C(=O)N[C@@H]1CCN(C(=O)C2CC2)c2ccc(Cc3ccc4c(c3)OCCO4)cc21.O=C(O)C(F)(F)F has an Efficacy of 36%.

Target: T3, Kappa-type opioid receptor (Homo sapiens, UniProt P41145)
T3 sequence (P41145 whole entry): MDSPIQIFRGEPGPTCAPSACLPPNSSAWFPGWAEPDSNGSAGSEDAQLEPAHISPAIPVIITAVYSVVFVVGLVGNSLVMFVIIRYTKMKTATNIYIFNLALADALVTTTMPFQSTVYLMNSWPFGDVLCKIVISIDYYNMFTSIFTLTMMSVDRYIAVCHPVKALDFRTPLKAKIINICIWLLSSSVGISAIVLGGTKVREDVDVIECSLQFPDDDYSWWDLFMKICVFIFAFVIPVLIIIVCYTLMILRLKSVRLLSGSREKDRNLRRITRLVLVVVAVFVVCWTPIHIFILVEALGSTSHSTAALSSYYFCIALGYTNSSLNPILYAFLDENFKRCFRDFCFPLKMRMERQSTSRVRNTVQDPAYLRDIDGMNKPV
Experiment: Agonist activity at human kappa opioid receptor expressed in CHO cell membranes assessed as stimulation of [35S]GTPgammaS binding measured after 1 hr
Format: functional
Conditions: cho
In the case of Cc1cc(O)cc(C)c1C[C@H](N)C(=O)N[C@@H]1CCN(S(C)(=O)=O)c2ccc(Cc3cnc4ccccc4c3)cc21.O=C(O)C(F)(F)F, the EC50 is reported as “Not Active”.
In the case of Cc1cc(O)cc(C)c1C[C@H](N)C(=O)N[C@@H]1CCN(C(=O)C2CC2)c2ccc(Cc3cc4ccccc4o3)cc21.O=C(O)C(F)(F)F, the EC50 is reported as “Not Active”.
In the case of Cc1cc(O)cc(C)c1C[C@H](N)C(=O)N[C@@H]1CCN(C(=O)C2CC2)c2ccc(Cc3ccc4c(c3)OCCO4)cc21.O=C(O)C(F)(F)F, the EC50 is reported as “Not Active”.

Target: T3, Kappa-type opioid receptor
Experiment: Displacement of [3H]diprenorphine from human kappa opioid receptor expressed in CHO cell membranes measured after 1 hr by liquid scintillation counting method
Conditions: not given
In short: as §1
With Cc1cc(O)cc(C)c1C[C@H](N)C(=O)N[C@@H]1CCN(S(C)(=O)=O)c2ccc(Cc3cnc4ccccc4c3)cc21.O=C(O)C(F)(F)F the Ki was 7000 pM.
Cc1cc(O)cc(C)c1C[C@H](N)C(=O)N[C@@H]1CCN(C(=O)C2CC2)c2ccc(Cc3cc4ccccc4o3)cc21.O=C(O)C(F)(F)F gave a Ki of 98000 pM.
Cc1cc(O)cc(C)c1C[C@H](N)C(=O)N[C@@H]1CCN(C(=O)C2CC2)c2ccc(Cc3ccc4c(c3)OCCO4)cc21.O=C(O)C(F)(F)F gave a Ki of 412000 pM.

Target: T3, Kappa-type opioid receptor
Experiment: Agonist activity at human kappa opioid receptor expressed in CHO cell membranes assessed as stimulation of [35S]GTPgammaS binding to G protein incubated for 1 hr relative to U69,593
Format: functional
Conditions: not given
For Cc1cc(O)cc(C)c1C[C@H](N)C(=O)N[C@@H]1CCN(S(C)(=O)=O)c2ccc(Cc3cnc4ccccc4c3)cc21.O=C(O)C(F)(F)F, the Efficacy was “inactive”.
For Cc1cc(O)cc(C)c1C[C@H](N)C(=O)N[C@@H]1CCN(C(=O)C2CC2)c2ccc(Cc3cc4ccccc4o3)cc21.O=C(O)C(F)(F)F, the Efficacy was “inactive”.
For Cc1cc(O)cc(C)c1C[C@H](N)C(=O)N[C@@H]1CCN(C(=O)C2CC2)c2ccc(Cc3ccc4c(c3)OCCO4)cc21.O=C(O)C(F)(F)F, the Efficacy was “inactive”.

Target: T1, Mu-type opioid receptor
Experiment: Agonist activity at rat mu opioid receptor expressed in rat C6 cell membranes assessed as stimulation of [35S]GTPgammaS binding measured after 1 hr
Format: functional
Conditions: not given
In short: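 Membranes (10–20 μg protein/tube) from stably transfected cells incubated 1 h at 25°C in 50 mM Tris-HCl, 100 mM NaCl, 5 mM MgCl2, pH 7.4, with 0.1 nM [35S]-GTPγS, 30 μM GDP and varying test concentrations; filtration, scintillation counting.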
Work on Cc1cc(O)cc(C)c1C[C@H](N)C(=O)N[C@@H]1CCN(S(C)(=O)=O)c2ccc(Cc3cnc4ccccc4c3)cc21.O=C(O)C(F)(F)F yielded an EC50 of 260 pM.
With Cc1cc(O)cc(C)c1C[C@H](N)C(=O)N[C@@H]1CCN(C(=O)C2CC2)c2ccc(Cc3cc4ccccc4o3)cc21.O=C(O)C(F)(F)F the EC50 was 900 pM.
For Cc1cc(O)cc(C)c1C[C@H](N)C(=O)N[C@@H]1CCN(C(=O)C2CC2)c2ccc(Cc3ccc4c(c3)OCCO4)cc21.O=C(O)C(F)(F)F, the EC50 was 6000 pM.

Test system: not listed separately
Experiment: Lipophilicity, log P of the compound
Format: physicochemical
Conditions: octanol/water
For Cc1cc(O)cc(C)c1C[C@H](N)C(=O)N[C@@H]1CCN(S(C)(=O)=O)c2ccc(Cc3cnc4ccccc4c3)cc21.O=C(O)C(F)(F)F, the logP was 3.1.
Cc1cc(O)cc(C)c1C[C@H](N)C(=O)N[C@@H]1CCN(C(=O)C2CC2)c2ccc(Cc3cc4ccccc4o3)cc21.O=C(O)C(F)(F)F showed a logP of 4.5.
Cc1cc(O)cc(C)c1C[C@H](N)C(=O)N[C@@H]1CCN(C(=O)C2CC2)c2ccc(Cc3ccc4c(c3)OCCO4)cc21.O=C(O)C(F)(F)F gave a logP of 3.7.

Target: Delta-type opioid receptor (Rattus norvegicus) (UniProt P33533)
Sequence (P33533 whole entry): as the sequence (P33533 whole entry) above
Experiment: Agonist activity at rat delta opioid receptor expressed in rat C6 cell membranes assessed as stimulation of [35S]GTPgammaS binding incubated for 1 hr relative to DPDPE
Format: functional
Conditions: not given
With Cc1cc(O)cc(C)c1C[C@H](N)C(=O)N[C@@H]1CCN(S(C)(=O)=O)c2ccc(Cc3cnc4ccccc4c3)cc21.O=C(O)C(F)(F)F the Efficacy was “inactive”.
In the case of Cc1cc(O)cc(C)c1C[C@H](N)C(=O)N[C@@H]1CCN(C(=O)C2CC2)c2ccc(Cc3cc4ccccc4o3)cc21.O=C(O)C(F)(F)F, the Efficacy is reported as 52%.
In the case of Cc1cc(O)cc(C)c1C[C@H](N)C(=O)N[C@@H]1CCN(C(=O)C2CC2)c2ccc(Cc3ccc4c(c3)OCCO4)cc21.O=C(O)C(F)(F)F, the Efficacy is reported as “inactive”.

Target: T2, Delta-type opioid receptor
Experiment: Agonist activity at rat delta opioid receptor expressed in rat C6 cell membranes assessed as stimulation of [35S]GTPgammaS binding measured after 1 hr
Format: functional
Conditions: c6
For Cc1cc(O)cc(C)c1C[C@H](N)C(=O)N[C@@H]1CCN(S(C)(=O)=O)c2ccc(Cc3cnc4ccccc4c3)cc21.O=C(O)C(F)(F)F, the EC50 was “Not Active”.
For Cc1cc(O)cc(C)c1C[C@H](N)C(=O)N[C@@H]1CCN(C(=O)C2CC2)c2ccc(Cc3ccc4c(c3)OCCO4)cc21.O=C(O)C(F)(F)F, the EC50 was “Not Active”.

Same assay, conditions: read-out: EC50
Cc1cc(O)cc(C)c1C[C@H](N)C(=O)N[C@@H]1CCN(C(=O)C2CC2)c2ccc(Cc3cc4ccccc4o3)cc21.O=C(O)C(F)(F)F gave an EC50 of 3700 pM.

Species on record: Rattus norvegicus
Experiment: Selectivity ratio of Ki for rat delta opioid receptor expressed in rat C6 cell membranes to Ki for rat mu opioid receptor expressed in rat C6 cell membranes
Format: cell-based
Conditions: not given
In short: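 Competition binding against 0.2 nM [3H]-diprenorphine, using C6 membranes expressing rat MOR or rat DOR (20 μg protein/tube). Run in 50 mM Tris-HCl pH 7.4, 1 h at room temperature with shaking, then filtration and scintillation counting. Nonspecific binding with 10 μM naloxone.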
In the case of Cc1cc(O)cc(C)c1C[C@H](N)C(=O)N[C@@H]1CCN(S(C)(=O)=O)c2ccc(Cc3cnc4ccccc4c3)cc21.O=C(O)C(F)(F)F, the Ratio Ki is reported as 3.
Cc1cc(O)cc(C)c1C[C@H](N)C(=O)N[C@@H]1CCN(C(=O)C2CC2)c2ccc(Cc3ccc4c(c3)OCCO4)cc21.O=C(O)C(F)(F)F showed a Ratio Ki of 0.7.
